Reference: ChEMBL document CHEMBL1125838, “Conformational restriction of the phenylalanine residue in a cyclic opioid peptide analogue: effects on receptor selectivity and stereospecificity” (J Med Chem, 1991)

How the values were obtained:
Cavia porcellus [1] = organism: Cavia porcellus; experiment: Relative potency towards guinea pig ileum relative to [Leu5]-enkephalin; format: functional
How it was run: (§1)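 The [Leu5]enkephalin standard's log dose-response curve was run on each individual ileum or vas deferens preparation. Test IC50 values for inhibition of electrically evoked contractions were normalized to it, giving potency relative to [Leu5]enkephalin.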

Cavia porcellus [2] = organism: Cavia porcellus; experiment: Compound was tested in vitro for inhibition of electrically evoked contractions of the guinea pig ileum; format: functional
How it was run: (§2)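 Electrically stimulated guinea pig ileum or mouse vas deferens preparations; inhibition of evoked contractions measured. Each preparation also gave a log dose-response curve for the [Leu5]enkephalin standard, and test IC50 values were normalized against it. Naloxone Ki came from the ratio of IC50 values with and without a fixed naloxone concentration.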

Mus musculus [3] = organism: Mus musculus; experiment: Compound was tested in vitro for inhibition of electrically evoked contractions of the mouse vas deferens; format: functional; how it was run: as §2
Mus musculus [4] = organism: Mus musculus; experiment: Relative potency towards mouse vas deferens relative to [Leu5]-enkephalin; format: functional; how it was run: as §1
[5] = biological target: Delta-type opioid receptor (Rattus norvegicus, UniProt P33533); experiment: Displacement of [3H]DSLET from rat brain membrane opioid receptor delta
Sequence of Delta-type opioid receptor (P33533 whole entry): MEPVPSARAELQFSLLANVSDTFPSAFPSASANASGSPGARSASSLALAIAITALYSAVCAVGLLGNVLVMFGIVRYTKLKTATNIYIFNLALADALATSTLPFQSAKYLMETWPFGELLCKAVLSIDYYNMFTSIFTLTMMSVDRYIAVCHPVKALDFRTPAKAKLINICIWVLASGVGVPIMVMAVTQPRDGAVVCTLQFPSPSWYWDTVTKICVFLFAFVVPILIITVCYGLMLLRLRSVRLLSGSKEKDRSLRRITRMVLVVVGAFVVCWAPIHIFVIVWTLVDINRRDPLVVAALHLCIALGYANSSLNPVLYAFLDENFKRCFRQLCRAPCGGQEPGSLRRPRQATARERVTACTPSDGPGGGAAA
How it was run: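 Rat brain membranes incubated with 0.78 nM [3H]DSLET at 0 °C for 2 h. IC50 taken from log dose-displacement curves.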

Mu-type opioid receptor = Mu-type opioid receptor (Rattus norvegicus, UniProt P33535); experiment: Displacement of [3H]DAGO from rat brain membrane opioid receptor mu
Sequence of Mu-type opioid receptor (P33535 whole entry): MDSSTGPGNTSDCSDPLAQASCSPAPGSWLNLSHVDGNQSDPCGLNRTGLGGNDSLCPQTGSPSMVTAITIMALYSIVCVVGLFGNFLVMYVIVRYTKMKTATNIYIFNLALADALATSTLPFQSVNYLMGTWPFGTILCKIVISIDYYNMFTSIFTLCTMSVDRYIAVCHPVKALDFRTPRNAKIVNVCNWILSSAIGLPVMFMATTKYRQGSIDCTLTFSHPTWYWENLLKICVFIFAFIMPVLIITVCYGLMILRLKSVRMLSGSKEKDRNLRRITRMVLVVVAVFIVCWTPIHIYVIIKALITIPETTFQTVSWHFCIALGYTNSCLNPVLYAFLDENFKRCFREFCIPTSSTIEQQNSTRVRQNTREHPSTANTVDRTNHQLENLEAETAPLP

NC(=O)[C@@H]1CCC(=O)NCCC[C@@H](NC(=O)[C@@H](N)Cc2ccc(O)cc2)C(=O)N[C@@H](Cc2ccc3ccccc3c2)C(=O)N1
Relative potency (Cavia porcellus [1]): 60.5
IC50 (Cavia porcellus [2]): 0.00407 µM
IC50 (Mus musculus [3]): 0.0109 µM
Relative potency (Mus musculus [4]): 1.05
Ki [5]: 0.0507 µM
Ki (Mu-type opioid receptor): 0.00256 µM

NC(=O)[C@@H]1CCC(=O)NCCC[C@@H](NC(=O)[C@@H](N)Cc2ccc(O)cc2)C(=O)N2Cc3ccccc3C[C@H]2C(=O)N1
Relative potency (Cavia porcellus [1]): 0.0803
IC50 (Cavia porcellus [2]): 3.06 µM
IC50 (Mus musculus [3]): 7.31 µM
Relative potency (Mus musculus [4]): 0.00156
Ki [5]: 50.1 µM
Ki (Mu-type opioid receptor): 2.41 µM

NC(=O)[C@@H]1CCC(=O)NCCC[C@@H](NC(=O)[C@@H](N)Cc2ccc(O)cc2)C(=O)N[C@@]2(CCc3ccccc3C2)C(=O)N1 (single isomer, unassigned)
Relative potency (Cavia porcellus [1]): 0.863
IC50 (Cavia porcellus [2]): 0.285 µM
IC50 (Mus musculus [3]): 3.07 µM
Relative potency (Mus musculus [4]): 0.00371
Ki [5]: 3.51 µM
Ki (Mu-type opioid receptor): 0.0263 µM

NC(=O)[C@@H]1CCC(=O)NCCC[C@@H](NC(=O)[C@@H](N)Cc2ccc(O)cc2)C(=O)NC2(Cc3ccccc3C2)C(=O)N1 [listing 1 of 2 here]
IC50 (Cavia porcellus [2]): 0.00721 µM
IC50 (Mus musculus [3]): 0.0365 µM
Ki [5]: 0.209 µM
Ki (Mu-type opioid receptor): 0.00421 µM

NC(=O)[C@@H]1CCC(=O)NCCC[C@@H](NC(=O)[C@@H](N)Cc2ccc(O)cc2)C(=O)N[C@@H](Cc2ccccc2)C(=O)N1
Relative potency (Cavia porcellus [1]): 210
IC50 (Cavia porcellus [2]): 0.00117 µM
IC50 (Mus musculus [3]): 0.00111 µM
Relative potency (Mus musculus [4]): 10.3
Ki [5]: 0.00321 µM
Ki (Mu-type opioid receptor): 0.000981 µM

CN1C(=O)[C@H](NC(=O)[C@@H](N)Cc2ccc(O)cc2)CCCNC(=O)CC[C@@H](C(N)=O)NC(=O)[C@@H]1Cc1ccccc1
Relative potency (Cavia porcellus [1]): 0.348
IC50 (Cavia porcellus [2]): 0.707 µM
IC50 (Mus musculus [3]): 2.07 µM
Relative potency (Mus musculus [4]): 0.00551
Ki [5]: 12.8 µM
Ki (Mu-type opioid receptor): 1 µM

Cc1ccccc1C[C@@H]1NC(=O)[C@H](NC(=O)[C@@H](N)Cc2ccc(O)cc2)CCCNC(=O)CC[C@@H](C(N)=O)NC1=O
Relative potency (Cavia porcellus [1]): 453
IC50 (Cavia porcellus [2]): 0.000543 µM
IC50 (Mus musculus [3]): 0.00111 µM
Relative potency (Mus musculus [4]): 10.3
Ki [5]: 0.00922 µM
Ki (Mu-type opioid receptor): 0.00192 µM

C[C@]1(Cc2ccccc2)NC(=O)[C@H](NC(=O)[C@@H](N)Cc2ccc(O)cc2)CCCNC(=O)CC[C@@H](C(N)=O)NC1=O
Relative potency (Cavia porcellus [1]): 74.3
IC50 (Cavia porcellus [2]): 0.00331 µM
IC50 (Mus musculus [3]): 0.00551 µM
Relative potency (Mus musculus [4]): 2.07
Ki [5]: 0.0546 µM
Ki (Mu-type opioid receptor): 0.00717 µM

NC(=O)[C@@H]1CCC(=O)NCCC[C@@H](NC(=O)[C@@H](N)Cc2ccc(O)cc2)C(=O)N[C@]2(CCc3ccccc3C2)C(=O)N1 (single isomer, unassigned)
Relative potency (Cavia porcellus [1]): 7.78
IC50 (Cavia porcellus [2]): 0.0316 µM
IC50 (Mus musculus [3]): 0.254 µM
Relative potency (Mus musculus [4]): 0.0449
Ki [5]: 1.57 µM
Ki (Mu-type opioid receptor): 0.00826 µM

NC(=O)[C@@H]1CCC(=O)NCCC[C@@H](NC(=O)[C@@H](N)Cc2ccc(O)cc2)C(=O)N[C@H](CCc2ccccc2)C(=O)N1
Relative potency (Cavia porcellus [1]): 0.338
IC50 (Cavia porcellus [2]): 0.728 µM
IC50 (Mus musculus [3]): 4.16 µM
Relative potency (Mus musculus [4]): 0.00274
Ki [5]: 2.6 µM
Ki (Mu-type opioid receptor): 0.258 µM

NC(=O)[C@@H]1CCC(=O)NCCC[C@@H](NC(=O)[C@@H](N)Cc2ccc(O)cc2)C(=O)NC2(Cc3ccccc3C2)C(=O)N1 [listing 2 of 2 here]
Relative potency (Cavia porcellus [1]): 34.1
Relative potency (Mus musculus [4]): 0.312

NC(=O)[C@@H]1CCC(=O)NCCC[C@@H](NC(=O)[C@@H](N)Cc2ccc(O)cc2)C(=O)N[C@@H](CCc2ccccc2)C(=O)N1
Relative potency (Cavia porcellus [1]): 42.3
IC50 (Cavia porcellus [2]): 0.00582 µM
IC50 (Mus musculus [3]): 0.0343 µM
Relative potency (Mus musculus [4]): 0.332
Ki [5]: 0.0154 µM

NC(=O)[C@@H]1CCC(=O)NCCC[C@@H](NC(=O)[C@@H](N)Cc2ccc(O)cc2)C(=O)N[C@H](Cc2ccccc2)C(=O)N1
Relative potency (Cavia porcellus [1]): 0.28
Relative potency (Mus musculus [3]): 3.86 µM
Relative potency (Mus musculus [4]): 0.00295
Ki [5]: 14 µM
